A short description of test [1]: Stabilization of d[G3(T2AG3)3] sequence of F21T telomeric G-quadruplex DNA assessed as change in melting temperature at 1 uM by FRET assay relative to BRACO-19 in presence of calf thymus DNA. Summed up: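 F21T FRET melting with ligand at 1µM in the presence of calf thymus DNA competitor at increasing bp concentrations. Retained stabilization, from three experiments, normalized to the ligand's ΔTm with no competitor (100%) ± normalized sd.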

A short description of test [2]: Stabilization of d[(TA)2GC(TA)2T6(TA)2]GC(TA)2 sequence of duplex DNA assessed as change in melting temperature at 1 uM by FRET assay. Summed up: (§1)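 Dual-labelled FAM/TAMRA oligos at 400nM in 60mM KCl potassium cacodylate buffer, pH 7.4, heated to 85 °C for 10 min, then cooled. Ligand added to 1µM; buffer alone as negative control. Excitation 450–495nm, emission read at 515–545nm every 0.5 °C from 30–100 °C. ΔTm is ligand Tm minus control Tm, from four experiments ± maximum sd; c-kit1 curves fitted to sigmoids.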

The nature of test [3]: Cytotoxicity against human WI38 cells after 96 hrs by SRB assay. To be noted: WI-38, 96 h. It counts as cell-based. In general terms: The SRB assay estimates cell density from bound dye.
Test [4] can be described thus: Stabilization of d[AGAG3AG2GCGCTG3AG2AG3GCT] sequence of c-kit1 G-quadruplex DNA assessed as change in melting temperature at 1 uM by FRET assay. The gist of the method: as §1
Test [5] in a line: Stabilization of d[C3G3CG3CGCGAG3AG4AG2] sequence of c-kit2 G-quadruplex DNA assessed as change in melting temperature at 1 uM by FRET assay. The gist of the method: as §1
For test [6], the system named is A549. Briefly: Selectivity ratio of IC50 for human A549 cells to IC50 for human WI38 cells.
Test [7] concerns MCF7. Briefly: Selectivity ratio of IC50 for human MCF7 cells to IC50 for human WI38 cells.
For test [8], the target named is T1, Telomerase reverse transcriptase (Homo sapiens, UniProt O14746). Briefly: Inhibition of telomerase by TRAP-LIG assay.
T1 sequence (O14746 whole entry): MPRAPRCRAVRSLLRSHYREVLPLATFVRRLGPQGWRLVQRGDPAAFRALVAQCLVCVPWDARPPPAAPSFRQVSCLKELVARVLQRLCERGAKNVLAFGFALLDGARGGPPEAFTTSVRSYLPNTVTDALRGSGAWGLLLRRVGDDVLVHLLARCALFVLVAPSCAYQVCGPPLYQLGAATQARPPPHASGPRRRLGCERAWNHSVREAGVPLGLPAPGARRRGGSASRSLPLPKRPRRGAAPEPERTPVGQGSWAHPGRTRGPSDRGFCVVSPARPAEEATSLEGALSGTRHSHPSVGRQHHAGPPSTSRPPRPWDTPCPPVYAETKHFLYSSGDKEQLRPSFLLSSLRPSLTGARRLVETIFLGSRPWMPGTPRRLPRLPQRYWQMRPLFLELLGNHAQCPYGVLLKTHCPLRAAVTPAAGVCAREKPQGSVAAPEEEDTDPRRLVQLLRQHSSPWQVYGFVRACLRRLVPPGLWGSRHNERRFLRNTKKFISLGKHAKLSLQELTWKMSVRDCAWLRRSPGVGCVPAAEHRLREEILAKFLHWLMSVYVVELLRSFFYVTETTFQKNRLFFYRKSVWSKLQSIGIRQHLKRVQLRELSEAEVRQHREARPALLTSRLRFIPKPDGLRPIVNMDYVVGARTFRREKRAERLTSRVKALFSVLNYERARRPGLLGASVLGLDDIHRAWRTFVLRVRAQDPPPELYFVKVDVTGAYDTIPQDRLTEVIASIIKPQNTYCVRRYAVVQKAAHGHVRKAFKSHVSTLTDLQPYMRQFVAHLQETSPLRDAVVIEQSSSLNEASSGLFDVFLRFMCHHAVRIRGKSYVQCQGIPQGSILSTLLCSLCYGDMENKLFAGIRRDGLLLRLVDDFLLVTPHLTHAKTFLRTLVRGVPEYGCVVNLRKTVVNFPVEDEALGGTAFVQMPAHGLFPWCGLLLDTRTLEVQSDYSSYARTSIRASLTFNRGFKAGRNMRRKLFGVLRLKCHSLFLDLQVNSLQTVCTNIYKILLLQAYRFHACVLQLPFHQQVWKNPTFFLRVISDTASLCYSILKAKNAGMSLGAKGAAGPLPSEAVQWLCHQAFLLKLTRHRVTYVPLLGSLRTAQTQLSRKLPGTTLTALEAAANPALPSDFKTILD
A short description of test [9]: Binding affinity to biotin-labeled d[CGA2T2CGTCTC2GA2T2CG] sequence of duplex DNA by surface plasmon resonance analysis. Summed up:
(§2)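 Streptavidin chip with 5′-biotinylated DNA immobilized to 350-400 RU; blank reference flow cell. Run in 10mM HEPES, 100mM KCl, 3mM EDTA, P20 surfactant, pH 7.3, 25°C. Ligand 1nM to 10µM (from 20mM DMSO stock) injected at 50µl/min for 5–10 min to steady state, then 10 min buffer dissociation; glycine pH 2.0 regeneration between cycles.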

In test [10] the target is T1, Telomerase reverse transcriptase. Briefly: Inhibition of telomerase at 50 uM by TRAP-LIG assay relative to control.
Test [11] can be described thus: Stabilization of d[G3(T2AG3)3] sequence of F21T telomeric G-quadruplex DNA assessed as change in melting temperature at 1 uM by FRET assay. Summed up: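 Dual-labelled oligo (5′-FAM, 3′-TAMRA) at 400nM in FRET buffer (60mM KCl, K cacodylate, pH 7.4), heated to 85 °C for 10 min, cooled to room temperature. Ligand added from DMSO dilution. Excitation 450–495nm, emission 515–545nm, read every 0.5 °C from 30–100 °C. ΔTm from four experiments: averaged ligand Tm minus averaged buffer-control Tm, ± maximum sd.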

Test [12] is filed under the species Homo sapiens. Briefly: Binding affinity to biotin-labeled human telomeric d[AG3(T2AG3)3] sequence by surface plasmon resonance analysis. Summed up:
as §2
On the technique in general: SPR reads the build-up and loss of mass on a sensor chip optically.

Test [13] has as its system MCF7. Briefly: Cytotoxicity against human MCF7 cells after 96 hrs by SRB assay. Format: functional, cell-based. The note with it: MCF7, 96 h.
Test [14] deals with A549. Briefly: Cytotoxicity against human A549 cells after 96 hrs by SRB assay. Format: functional, cell-based. To be noted: A549, 96 h.
Test [15] has as its system MCF7. Briefly: Cytotoxicity against human MCF7 cells assessed as population doubling at 2 uM after 1 week […] relative to control. It counts as functional. Summed up:
(§3)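 MCF7 cells (1×10^5) treated with sub-cytotoxic ligand concentrations for 1 week, biweekly dosing. Cells counted by haemocytometer; population doublings n = (log Pn – log P0)/log2. Values normalized to vehicle control (100%) ± sd, two independent concentrations per ligand.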

In test [16] the test system is MCF7. Briefly: Cytotoxicity against human MCF7 cells assessed as cell senescence at 2 uM after 1 week by beta-galactosidase assay. Format: functional.
Test [17] deals with MCF7. Briefly: Cytotoxicity against human MCF7 cells assessed as cell senescence at 3.5 uM after 1 week by beta-galactosidase assay. It counts as functional.
The subject of test [18] is MCF7. Briefly: Cytotoxicity against human MCF7 cells assessed as population doubling at 3.50 uM after 1 week […] relative to control. It counts as functional. Summed up:
as §3

pEC50, pIC50: −log10 of the molar value. Activity calls are given as the source filed them. The rule behind the calls is not given here.

This is an account of results in ChEMBL document CHEMBL1151765, “Rational design of substituted diarylureas: a scaffold for binding to G-quadruplex motifs” (J Med Chem, 2008).

Broadly, the pIC50 is the IC50 on a negative log10 scale, so that one unit is a factor of ten. Lower therefore signals a high IC50. As a reminder, the pEC50 is the negative decadic logarithm of the EC50, by convention in mol/L.

As to `CN(C)c1ccc(Nc2c3ccc(NC(=O)CCN4CCCC4)cc3nc3cc(NC(=O)CCN4CCCC4)ccc23)cc1`, the outcome in [1] was Active. The change in melting temperature (ΔTm) in test [2] stood at 11.2 °C; in test [4], 20.1 °C; in test [5], 25.3 °C; in test [11], 25.9 °C. In addition, the pIC50 in test [3] was 4.97. For the same compound, the Ratio IC50 is 4.5 in test [6] and 4.3 in test [7]. This compound also gave a pEC50 in test [8] of 5.20. The KA in test [9] was found to be 0.5 ×10⁶ /M; in test [12], 31 ×10⁶ /M. Also, the result in test [10] was inactive.

In the case of `O=C(CCN1CCCC1)Nc1cc(NC(=O)Nc2cc(NC(=O)CCN3CCCC3)cc(C(=O)Nc3ccccc3)c2)cc(C(=O)Nc2ccccc2)c1`, the outcome in test [1] was Active. For the same compound, the results for the negative logarithm of the IC50 (pIC50) in [3], in test [13] and in test [14] were 4.79, 4.49 and 4.38, respectively. In addition, the change in melting temperature (ΔTm) stood at 4.9 °C in test [4], 12.9 °C in [5] and 13.3 °C in test [11]. The Ratio IC50 in test [6] turned out to be 0.4; in test [7], 0.5.

`O=C(CCN1CCOCC1)Nc1ccc(NC(=O)c2cccc(NC(=O)Nc3cccc(C(=O)Nc4ccc(NC(=O)CCN5CCOCC5)cc4)c3)c2)cc1`: the change in melting temperature (ΔTm) in test [2] was determined as 0.2 °C; in [5], 1.3 °C; in test [11], 1 °C. Besides, the pIC50 in [3] was less than 4.30; in test [13], 4.39; in [14], less than 4.30.

Turning to `CN(C)CCC(=O)Nc1ccc(NC(=O)c2cccc(NC(=O)Nc3cccc(C(=O)Nc4ccc(NC(=O)CCN(C)C)cc4)c3)c2)cc1`, the outcome in test [1] was Active. Besides, the change in melting temperature (ΔTm) in test [2] turned out to be 0.1 °C; in [4], 2.9 °C; in test [5], 13.6 °C; in test [11] it was 12.3 °C. Also, the pIC50 in [3] was less than 4.30; in test [13], 4.91; in [14] it was less than 4.30. Further, the “Ratio IC50” value in test [6] is listed as 1.

In the case of `O=C(CN1CCCC1)Nc1cccc(NC(=O)c2cccc(NC(=O)Nc3cccc(C(=O)Nc4cccc(NC(=O)CN5CCCC5)c4)c3)c2)c1`, in test [1], the result was Active. In addition, the change in melting temperature (ΔTm) was found to be 0.3 °C in [2], 3.4 °C in test [4], 10.5 °C in [5] and 6.8 °C in [11]. The negative logarithm of the IC50 (pIC50) in test [3] was 4.64; in [13], 4.47; in test [14] it was less than 4.30. In addition, the “Ratio IC50” value in test [6] is listed as 0.5.

For `O=C(CCCN1CCCC1)Nc1cccc(NC(=O)c2ccc(NC(=O)Nc3ccc(C(=O)Nc4cccc(NC(=O)CCCN5CCCC5)c4)cc3)cc2)c1`, the results for the change in melting temperature (ΔTm) in test [2], in test [5] and in [11] were 5.5 °C, 6.5 °C and 3.3 °C, respectively. The negative-log IC50 (pIC50) was less than 4.60 in [3], 4.71 in [13] and 4.71 in test [14]. Moreover, the Ratio IC50 in test [6] and in test [7] was 1.3 in each case.

In the case of `O=C(CCCN1CCCC1)Nc1cc(NC(=O)Nc2cc(NC(=O)CCCN3CCCC3)cc(C(=O)Nc3ccccc3)c2)cc(C(=O)Nc2ccccc2)c1`, the outcome in test [1] was Active. Further, the change in melting temperature (ΔTm) in test [2] was found to be 0.5 °C; in [4], 6.3 °C; in test [5], 11.7 °C; in [11], 12.3 °C. In addition, the figures for the pIC50 in test [3], in test [13] and in [14] were 4.96, 4.62 and 4.51, respectively. Moreover, the Ratio IC50 in test [6] was 0.4.

Take `O=C(CN1CCCC1)Nc1ccc(NC(=O)c2ccc(NC(=O)Nc3ccc(C(=O)Nc4ccc(NC(=O)CN5CCCC5)cc4)cc3)cc2)cc1`: the pIC50 in test [3], in test [13] and in test [14] was less than 4.60 each time. In addition, in test [6], the “Ratio IC50” value amounted to 1.

On to `O=C(CCN1CCCCC1)Nc1ccc(NC(=O)c2cccc(NC(=O)Nc3cccc(C(=O)Nc4ccc(NC(=O)CCN5CCCCC5)cc4)c3)c2)cc1`, for which the Activity in test [15] was found to be 89.2%; in test [16], 1.29%; in [17], 1.33%; in [18], 84.3%. Besides, the outcome in test [1] was Active. Further, the change in melting temperature (ΔTm) in [2] was 0.1 °C; in [4], 7 °C; in test [5], 7.1 °C; in test [11], 5.2 °C. In addition, the values for the negative-log IC50 (pIC50) in test [3], in test [13] and in [14] were less than 4.30, 5.29 and less than 4.30, respectively. The “Ratio IC50” value in test [6] came to 1.

In turn, `C[n+]1ccc(-c2c3nc(c(-c4cc[n+](C)cc4)c4ccc([nH]4)c(-c4cc[n+](C)cc4)c4nc(c(-c5cc[n+](C)cc5)c5ccc2[nH]5)C=C4)C=C3)cc1` [TMPYP4 CHLORIDE] gave a pEC50 in [8] of 5.05.

Regarding `C[n+]1ccc(-c2c3nc(c(-c4cc[n+](C)cc4)c4ccc([nH]4)c(-c4cc[n+](C)cc4)c4ccc([nH]4)c(-c4cc[n+](C)cc4)c4nc2C=C4)C=C3)cc1`, the result in [10] was inactive.

As to `O=C(CCCN1CCCC1)Nc1cccc(NC(=O)c2cccc(NC(=O)Nc3cccc(C(=O)Nc4cccc(NC(=O)CCCN5CCCC5)c4)c3)c2)c1`, the result in test [1] was Active. Besides, the pIC50 is 4.58 in test [3], 4.30 in test [13] and less than 4.30 in test [14]. Also, the change in melting temperature (ΔTm) was determined as 7.8 °C in test [4], 16.3 °C in [5] and 13.6 °C in test [11]. In test [6], the “Ratio IC50” value was determined as 0.5.

Consider `O=C(CCN1CCCC1)Nc1cccc(NC(=O)c2cccc(NC(=O)Nc3cccc(C(=O)Nc4cccc(NC(=O)CCN5CCCC5)c4)c3)c2)c1`, for which, in [1], the result was Active. Also, the change in melting temperature (ΔTm) was 2.8 °C in [2], 6.7 °C in test [4], 15.3 °C in test [5] and 14.1 °C in test [11]. Besides, the pIC50 was 4.71 in [3], 4.84 in test [13] and less than 4.30 in [14]. Besides, the “Ratio IC50” value in test [6] amounted to 0.4.

For `O=C(CN1CCCC1)Nc1cc(NC(=O)Nc2cc(NC(=O)CN3CCCC3)cc(C(=O)Nc3ccccc3)c2)cc(C(=O)Nc2ccccc2)c1`, in test [1], the result was Active. Moreover, the pIC50 in test [3] is 4.86; in test [13], 4.66; in [14] it was less than 4.30. For the same compound, the values for the change in melting temperature (ΔTm) in test [4], in test [5] and in [11] were 5.3 °C, 8.7 °C and 13.6 °C, respectively. The Ratio IC50 in test [6] was found to be 0.3; in [7], 0.6.

For the compound `O=C(CN1CCCC1)Nc1cccc(NC(=O)c2ccc(NC(=O)Nc3ccc(C(=O)Nc4cccc(NC(=O)CN5CCCC5)c4)cc3)cc2)c1`, the change in melting temperature (ΔTm) turned out to be 2.5 °C in test [2], 0.7 °C in test [4], 2 °C in test [5] and 1.8 °C in test [11]. Besides, the pIC50 in [3], in test [13] and in test [14] was less than 4.30 in each case. The Ratio IC50 in test [6] and in test [7] was 1 throughout.
